Calls of active or inactive are those of the source. The rule behind the calls is not given here.
Key:
Quadruplex DNA [1] = assay: Stabilization of c-myc Pu22 G4 quadruplex oligonucleotide (unknown origin) assessed as anisotropic shift at 2 equivalents of compound by NMR spectroscopy; type: nucleic-acid assay
Outline: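 1H NMR titration of the c-myc Pu22 oligomer, following the G-tetrad imino hydrogen-bonding region (10.95–11.6 ppm) for anisotropic shifts.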

SNB-19 [2] = assay: Anticancer activity against human SNB-19 cells assessed as cell growth inhibition measured after 3 to 5 days by MTT assay; type: functional, cell-based
Outline: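 MTT colorimetric growth-inhibition assay in SNB-19 glioblastoma cells. IC50 obtained by fitting a logistic model to the dose-response data, as the concentration giving 50% growth inhibition relative to the DMSO control.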

C6 = assay: Anticancer activity against rat C6 cells assessed as cell growth inhibition measured after 3 to 5 days by MTT assay; type: functional, cell-based
MDA-MB-468 = assay: Anticancer activity against human MDA-MB-468 cells assessed as cell growth inhibition measured after 3 to 5 days by MTT assay; type: functional, cell-based
SNB-19 [3] = assay: Induction of apoptosis in human SNB-19 cells assessed as organized cell death at 500 nM incubated for 10 mins followed by compound washout twice by HCS NuclearMask staining based confocal laser scanning microscopy; type: functional
Outline: (§1)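 Cells plated at 20,000 cells/well and left to adhere overnight. Treatment medium was made from 5 mM DMSO stocks diluted in growth medium and applied for 10 min at growth conditions. Cells were then washed twice with PBS and fixed in 4% PFA for 10 min on ice. Imaged immediately by confocal microscopy, 60x oil objective, excitation 405 nm, emission 422 nm, with HCS NuclearMask counterstain.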

[4] = Drug uptake in nucleus of human SNB-19 cells at 500 nM incubated for 10 mins followed by compound washout twice by HCS NuclearMask staining based confocal laser scanning microscopy; type: ADME, subcellular; conditions: snb-19, 10 min, 0.5 µM; outline: as §1
Quadruplex DNA [5] = assay: Stabilization of c-myc Pu22 G4 quadruplex oligonucleotide (unknown origin) assessed as melting temperature at 2 equivalents of compound by thermal melting curve based analysis (reference value: 58.4 degC); type: nucleic-acid assay
Outline: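 Annealed at 90 °C for 10 min, then cooled gradually to 4 °C overnight. CD melting monitored at 265 nm from 20–90 °C at 1 °C/min in 0.5 °C steps. Tm from a six-parameter logistic fit.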

[6] = Drug uptake in cytoplasm of human SNB-19 cells at 500 nM incubated for 10 mins followed by compound washout twice by HCS NuclearMask staining based confocal laser scanning microscopy; type: ADME, subcellular; conditions: snb-19, 10 min, 0.5 µM; outline: as §1
SNB-19 [7] = assay: Induction of apoptosis in human SNB-19 cells assessed as membrane blebbing at 500 nM incubated for 10 mins followed by compound washout twice by HCS NuclearMask staining based confocal laser scanning microscopy; type: functional, cell-based; outline: as §1
Quadruplex DNA [8] = assay: Stabilization of c-myc Pu22 G4 quadruplex oligonucleotide (unknown origin) at 2 equivalents of compound by circular dichroism spectral analysis; type: nucleic-acid assay
Outline: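 Pu22 at 5 µM strand in 1 mM potassium phosphate pH 6, alone or with 2 equivalents compound, annealed at 90 °C for 10 min and then cooled to 4 °C overnight. CD spectra recorded 200–400 nm at 5 °C, 1 nm bandwidth, 0.2 nm step, 0.5 s per point.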

[9] = Drug uptake in human SNB-19 cells assessed as punctate localization at 500 nM incubated for 10 mins followed by compound washout twice by HCS NuclearMask staining based confocal laser scanning microscopy; type: ADME, cell-based; conditions: snb-19, 10 min, 0.5 µM; outline: as §1

| Compound | Activity (Quadruplex DNA [1]) | IC50 (MDA-MB-468) [µM] | IC50 (SNB-19 [2]) [µM] | IC50 (C6) [µM] | further results |
| --- | --- | --- | --- | --- | --- |
| CCOC(=O)c1c(-c2c3ccccc3c(-c3ccccc3)c3ccccc23)noc1C | Active | – | – | – | – |
| Cc1onc(-c2c3ccccc3c(-c3cccc4cccnc34)c3ccccc23)c1C(=O)Nc1cc(C(=O)N(CCCN(C)C)CCCN(C)C)n(C)c1 | Active | 1.17 | 2.03 | 6.71 | Activity (SNB-19 [3]): Active; Drug uptake [4]: Not Active; Tm (Quadruplex DNA [5]): 61.7 °C; Drug uptake [6]: Active; Activity (SNB-19 [7]): Active; Activity (Quadruplex DNA [8]): Active; Drug uptake [9]: Active |
| Cc1onc(-c2c3ccccc3c(-c3ccccn3)c3ccccc23)c1C(=O)Nc1cc(C(=O)N(CCCN(C)C)CCCN(C)C)n(C)c1 | – | 6.34 | > 25 | > 25 | – |

Continued, in another order:

| Activity (Quadruplex DNA [1]) | IC50 (MDA-MB-468) [µM] | Compound | IC50 (SNB-19 [2]) [µM] | IC50 (C6) [µM] | further results |
| --- | --- | --- | --- | --- | --- |
| – | 3.1 | Cc1onc(-c2c3ccccc3c(-c3ccncc3)c3ccccc23)c1C(=O)Nc1cc(C(=O)N(CCCN(C)C)CCCN(C)C)n(C)c1 | 7.08 | 16.9 | – |
| – | 1.29 | Cc1onc(-c2c3ccccc3c(-c3cccnc3)c3ccccc23)c1C(=O)Nc1cc(C(=O)N(CCCN(C)C)CCCN(C)C)n(C)c1 | 7.76 | > 25 | – |
| Active | – | Cc1onc(-c2c3ccccc3c(-c3ccccc3)c3ccccc23)c1C(=O)Nc1cc(C(=O)N(CCCN(C)C)CCCN(C)C)n(C)c1 | – | – | – |
